Measured values: ChEMBL document CHEMBL1127506, “Novel ligands specific for mitochondrial benzodiazepine receptors: 6-arylpyrrolo[2,1-d][1,5]benzothiazepine derivatives. Synthesis, structure-activity relationships, and molecular modeling studies” (J Med Chem, 1994)

Biological target: T1, Translocator protein (Rattus norvegicus, UniProt P16257)
Experiment: Displacement of [3H]-PK 11195 from peripheral (mitochondrial) benzodiazepine receptor (inactive); call rule not given here
In short: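 Male CD rat cortex (about 150 g) homogenized in ice-cold 50 mM PBS, pH 7.4, spun at 50000g for 10 min, and washed three times. 10 mg original wet tissue incubated with 1 nM [3H]PK 11195 and 8–12 drug concentrations (highest 10^-5 M) for 120 min at 4 °C. Nonspecific binding with 1 μM PK 11195. GF/B filtration, scintillation counting, triplicate points, IC50 by nonlinear curve fitting.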

T1 sequence (P16257 whole entry, looked up): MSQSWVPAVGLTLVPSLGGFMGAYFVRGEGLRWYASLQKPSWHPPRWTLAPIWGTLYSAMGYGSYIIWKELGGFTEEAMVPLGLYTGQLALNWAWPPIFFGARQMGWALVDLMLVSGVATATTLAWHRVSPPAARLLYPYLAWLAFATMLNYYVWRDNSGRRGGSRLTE

For `COc1ccc([C@H]2Sc3ccccc3-n3cccc3[C@H]2OC(C)=O)cc1`, the IC50 was “Not Active”.
In the case of `COc1ccc(C2=C(OC(=O)c3c(OC)cc(OC)cc3OC)c3cccn3-c3cc(C(F)(F)F)ccc3S2)cc1`, the IC50 is reported as “Not Active”.
`COc1ccc(C2=C(OC(=O)c3cccnc3)c3cccn3-c3ccccc3S2)cc1` was tested, and the IC50 was “Not Active”.
`COc1ccc(C2=C(OC(=O)c3c(OC)cc(OC)cc3OC)c3cccn3-c3ccccc3S2)cc1` was tested, and the IC50 was “Not Active”.
For `COc1ccc(C2=C(OC(=O)c3ccncc3)c3cccn3-c3ccccc3S2)cc1`, the IC50 was “Not Active”.
In the case of `COc1ccc(C2=C(OC(=O)c3c(OC)cc(OC)cc3OC)c3cccn3-c3cc(Cl)ccc3S2)cc1`, the IC50 is reported as “Not Active”.
`O=C1c2cccn2-c2ccccc2S(=O)(=O)C1c1ccccc1` (centres undefined) was tested, and the IC50 was “Not Active”.

Biological target: T1, Translocator protein
Experiment: Displacement of [3H]-PK 11195 from peripheral (mitochondrial) benzodiazepine receptor

Going from `COc1ccc(C2=C(OC(C)=O)c3cccn3-c3ccccc3[S+]2[O-])cc1` (centres undefined) to `CCCC(=O)OC1=C(c2ccc(OC)cc2)[S+]([O-])c2ccccc2-n2cccc21` (centres undefined), the IC50 falls from 2090 nM to 270 nM (7.7-fold). The second is the more potent here.

Going from `O=C1CSc2ccccc2-n2cccc21` to `O=C1c2cccn2-c2ccccc2SC1c1ccccc1` (centres undefined), the IC50 falls from over 14000 nM to 1220 nM. The second is the more potent here.

`CCC(=O)OC1=C(c2ccc(OC)cc2)Sc2ccccc2-n2cccc21` and `CCCC(=O)OC1=C(c2ccc(OC)cc2)Sc2ccccc2-n2cccc21` are within 1.5-fold of each other in IC50: 30 nM for the first, 28 nM for the second.

Compared with `COc1ccc(C2=C(OC(C)=O)c3cccn3-c3cc(Cl)ccc3S2)cc1`, `COc1ccc(C2=C(OC(C)=O)c3cccn3-c3ccc(Cl)cc3S2)cc1` is 2.7-fold lower in IC50: 650 nM for the first, 240 nM for the second. The second is the more potent here.

Going from `CC(=O)OC1=C(c2ccccc2)Sc2ccccc2-n2cccc21` to `CCC(=O)OC1=C(c2ccccc2)Sc2ccccc2-n2cccc21`, the IC50 rises from 20 nM to 67 nM (3.4-fold). The first is the more potent here.

First: CCCC(=O)OC1=C(c2ccccc2)Sc2ccccc2-n2cccc21
Second: CCCCC(=O)OC1=C(c2ccccc2)Sc2ccccc2-n2cccc21
The IC50 of the first is 2.2-fold lower: 22 nM for the first, 48 nM for the second.

`COc1ccc(C2Sc3ccccc3-n3cccc3C2=O)cc1` (centres undefined) and `COc1ccc(C2Sc3ccc(Cl)cc3-n3cccc3C2=O)cc1` (centres undefined) are within 1.5-fold of each other in IC50: 2090 nM for the first, 1410 nM for the second.

First: CS(=O)(=O)OC1=C(c2ccccc2)Sc2ccccc2-n2cccc21
Second: COc1ccc(C2=C(OS(C)(=O)=O)c3cccn3-c3ccccc3S2)cc1
The IC50 of the first is 1.6-fold lower: 60 nM for the first, 95 nM for the second.

Going from `O=C1c2cccn2-c2ccccc2[S+]([O-])C1c1ccccc1` (centres undefined) to `COc1ccc(C2C(=O)c3cccn3-c3ccccc3[S+]2[O-])cc1` (centres undefined), the IC50 rises from 14700 nM to 23000 nM (1.6-fold).

First: CC(=O)OC1=C(c2ccccc2)Sc2cc(Cl)ccc2-n2cccc21
Second: CC(=O)OC1=C(c2ccccc2)Sc2ccc(Cl)cc2-n2cccc21
The IC50 of the first is 2.4-fold lower: 230 nM for the first, 560 nM for the second.

Going from `COc1ccc(C2=C(OC(C)=O)c3cccn3-c3ccccc3S2(=O)=O)cc1` to `CC(=O)OC1=C(c2ccccc2)S(=O)(=O)c2ccccc2-n2cccc21`, the IC50 rises from 640 nM to 1140 nM (1.8-fold).

Going from `COc1ccc(C2=C(OC(=O)N(C)C)c3cccn3-c3ccccc3S2)cc1` to `COc1ccc(C2=C(OC(C)=O)c3cccn3-c3ccccc3S2)cc1`, the IC50 rises from 9 nM to 34 nM (3.8-fold).

Going from `COc1ccc(C2=C(OC(=O)N(C)C)c3cccn3-c3cc(Cl)ccc3S2)cc1` to `CCC(=O)OC1=C(c2ccc(OC)cc2)Sc2ccc(Cl)cc2-n2cccc21`, the IC50 rises from 170 nM to 490 nM (2.9-fold). The first is the more potent here.

Compared with `CN(C)C(=O)OC1=C(c2ccccc2)Sc2ccccc2-n2cccc21`, `CCCCCC(=O)OC1=C(c2ccccc2)Sc2ccccc2-n2cccc21` is 2.6-fold higher in IC50: 9 nM for the first, 23 nM for the second. The first is the more potent here.

Going from `CC(=O)OC1=C(c2ccccc2)[S+]([O-])c2ccccc2-n2cccc21` (centres undefined) to `CC(=O)OC1=C(c2ccccc2)Sc2c(Cl)cccc2-n2cccc21`, the IC50 falls from 690 nM to 8 nM (86-fold).

`COc1ccc(C2Sc3ccc(C(F)(F)F)cc3-n3cccc3C2=O)cc1` (centres undefined) and `COc1ccc(C2=C(OC(C)=O)c3cccn3-c3cc(C(F)(F)F)ccc3S2)cc1` are within 1.5-fold of each other in IC50: 6210 nM for the first, 4530 nM for the second.

Going from `CCC(=O)OC1=C(c2ccc(OC)cc2)Sc2ccc(C(F)(F)F)cc2-n2cccc21` to `COc1ccc(C2=C(OC(=O)N(C)C)c3cccn3-c3cc(C(F)(F)F)ccc3S2)cc1`, the IC50 falls from 2950 nM to 290 nM (10-fold).

Going from `COc1ccc(C2=C(OC(C)=O)c3cccn3-c3cccc(Cl)c3S2)cc1` to `COc1ccc(C2=C(OC(C)=O)c3cccn3-c3cc(OC)ccc3S2)cc1`, the IC50 rises from 20 nM to 1810 nM (90-fold).

`CCC(=O)OC1=C(c2ccccc2)Sc2ccc(Cl)cc2-n2cccc21` showed an IC50 of 820 nM.
